{"source": "paper PMC2151581", "about": "(The Journal of General Physiology, 2006)", "molecules": {"B1": {"name": "Slob57ΔN5: amino-terminal five residue–truncated Slob57 (deletion of residues 2–6) (protein)", "chain": "MAAQQQRIDNRNSAVTGHDPFVRPPVPEKKVRNIMKKLHKANGLKRSNSAIEFDVSALTAANRRQIYSSNRSASSEQDNSDLSEHSEKSPLVSARLDNLARLFFSKSMPAETGSRDTIDSVLTTRPNIKYQYSALDSGNGIVERSPRERAQREKALNATQEWIQGANGRYEVIAHLDEIGSRHGKNWFLVTDASVRTDRLQTLLPLPPDCVAFEDLPPNECAREILMELLGSLHHPYIYPVLDLGFLRNSSYNYACLVTPFNSRGSLKDLIYKAQWNEPWARKYTRKPNGLPVSQVQRLGRQILEALLFLKERGFPLHGHLHSGNVILQNGAARLSGLENGLLGLSSRINAVMWSRSVTEIENVDIVCFGHLLYEMCTGQELTTPKPSMRVLEMELQHYPQIGQTRKQILEILGLIFEPPSGVCPSVEDLVLCDLFRSIDLRELRGPCFSTIKPSLSRSTLNLLQAVKKRQCASLGHSLSEANSPCTPPSTPHDRRTGVLPAPYEVFRMY"}, "B2": {"name": "Slob57ΔN15: amino-terminal 15 residue–truncated Slob57 (deletion of residues 2–16) (protein)", "chain": "MNSAVTGHDPFVRPPVPEKKVRNIMKKLHKANGLKRSNSAIEFDVSALTAANRRQIYSSNRSASSEQDNSDLSEHSEKSPLVSARLDNLARLFFSKSMPAETGSRDTIDSVLTTRPNIKYQYSALDSGNGIVERSPRERAQREKALNATQEWIQGANGRYEVIAHLDEIGSRHGKNWFLVTDASVRTDRLQTLLPLPPDCVAFEDLPPNECAREILMELLGSLHHPYIYPVLDLGFLRNSSYNYACLVTPFNSRGSLKDLIYKAQWNEPWARKYTRKPNGLPVSQVQRLGRQILEALLFLKERGFPLHGHLHSGNVILQNGAARLSGLENGLLGLSSRINAVMWSRSVTEIENVDIVCFGHLLYEMCTGQELTTPKPSMRVLEMELQHYPQIGQTRKQILEILGLIFEPPSGVCPSVEDLVLCDLFRSIDLRELRGPCFSTIKPSLSRSTLNLLQAVKKRQCASLGHSLSEANSPCTPPSTPHDRRTGVLPAPYEVFRMY"}, "B3": {"name": "Slob57: ion channel auxiliary protein that binds to and modulates the Drosophila Slowpoke channel (dSlo) (protein)", "chain": "MFKFNKAAQQQRIDNRNSAVTGHDPFVRPPVPEKKVRNIMKKLHKANGLKRSNSAIEFDVSALTAANRRQIYSSNRSASSEQDNSDLSEHSEKSPLVSARLDNLARLFFSKSMPAETGSRDTIDSVLTTRPNIKYQYSALDSGNGIVERSPRERAQREKALNATQEWIQGANGRYEVIAHLDEIGSRHGKNWFLVTDASVRTDRLQTLLPLPPDCVAFEDLPPNECAREILMELLGSLHHPYIYPVLDLGFLRNSSYNYACLVTPFNSRGSLKDLIYKAQWNEPWARKYTRKPNGLPVSQVQRLGRQILEALLFLKERGFPLHGHLHSGNVILQNGAARLSGLENGLLGLSSRINAVMWSRSVTEIENVDIVCFGHLLYEMCTGQELTTPKPSMRVLEMELQHYPQIGQTRKQILEILGLIFEPPSGVCPSVEDLVLCDLFRSIDLRELRGPCFSTIKPSLSRSTLNLLQAVKKRQCASLGHSLSEANSPCTPPSTPHDRRTGVLPAPYEVFRMY"}}, "key": {"[1]": {"biological_target": "Drosophila Slowpoke calcium-dependent potassium channel (dSlo) (Drosophila melanogaster, UniProt Q03720)", "sequence (Q03720 whole entry)": "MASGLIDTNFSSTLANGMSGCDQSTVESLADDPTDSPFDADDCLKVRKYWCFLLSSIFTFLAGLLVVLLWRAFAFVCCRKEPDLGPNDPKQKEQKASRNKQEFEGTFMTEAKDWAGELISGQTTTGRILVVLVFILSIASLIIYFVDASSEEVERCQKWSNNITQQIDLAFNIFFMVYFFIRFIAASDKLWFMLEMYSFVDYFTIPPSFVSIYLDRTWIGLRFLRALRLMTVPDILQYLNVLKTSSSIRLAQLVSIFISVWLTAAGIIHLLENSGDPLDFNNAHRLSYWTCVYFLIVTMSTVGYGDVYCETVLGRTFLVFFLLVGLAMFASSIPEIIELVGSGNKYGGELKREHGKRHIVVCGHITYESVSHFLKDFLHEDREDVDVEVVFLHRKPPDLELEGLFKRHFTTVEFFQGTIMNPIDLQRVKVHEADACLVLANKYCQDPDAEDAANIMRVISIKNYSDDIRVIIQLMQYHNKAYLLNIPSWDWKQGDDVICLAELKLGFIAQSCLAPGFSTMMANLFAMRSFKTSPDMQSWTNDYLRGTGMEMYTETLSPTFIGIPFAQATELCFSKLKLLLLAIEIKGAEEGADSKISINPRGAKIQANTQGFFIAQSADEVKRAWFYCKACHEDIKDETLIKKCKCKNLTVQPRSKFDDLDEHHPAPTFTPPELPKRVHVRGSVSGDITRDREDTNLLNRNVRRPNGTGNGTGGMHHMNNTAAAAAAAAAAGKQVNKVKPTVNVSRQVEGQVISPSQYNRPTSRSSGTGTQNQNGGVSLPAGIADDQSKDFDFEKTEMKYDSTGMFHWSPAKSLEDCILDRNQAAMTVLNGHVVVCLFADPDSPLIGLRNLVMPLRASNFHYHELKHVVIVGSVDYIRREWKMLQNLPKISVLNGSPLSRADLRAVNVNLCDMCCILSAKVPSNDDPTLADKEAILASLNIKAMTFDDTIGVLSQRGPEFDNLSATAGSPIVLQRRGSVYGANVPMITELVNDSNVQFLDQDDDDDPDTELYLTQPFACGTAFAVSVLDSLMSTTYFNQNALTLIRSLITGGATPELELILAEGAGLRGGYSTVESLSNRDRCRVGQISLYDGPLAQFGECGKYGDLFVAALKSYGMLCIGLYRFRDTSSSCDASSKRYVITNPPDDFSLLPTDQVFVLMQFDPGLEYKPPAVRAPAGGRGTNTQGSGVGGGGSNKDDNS", "assay": "Inside-out patch recording of dSlo current with peptide on the cytoplasmic side", "type": "cell-based", "outline": "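Inside-out patches came from CHO cells transfected with dSlo, in symmetrical 150 mM KCl, 0.5 mM HEDTA, 1 mM Mg²⁺, 10 mM HEPES pH 7.2, with 7 μM free Ca²⁺, at room temperature. Peptide was dissolved in the bath (cytoplasmic side). Patches were stepped from −80 to +140 mV; the mean current over the last 10 ms was normalized to the same patch before peptide. A Hill equation fit across concentrations gave IC50.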"}, "BK channels": {"test_system": "BK channels", "conditions": "wild type and calcium bowl mutant channels; ref Zakharov et al., 2005; cited from earlier work"}, "dSlo": {"test_system": "dSlo", "assay": "Coimmunoprecipitation of Slobs with dSlo from CHO cell lysates, Western blot", "type": "binding, Drosophila", "conditions": "cotransfected CHO cells, anti-Slob immunoprecipitation", "outline": "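Slobs were cotransfected with the channel into CHO cells (Ham's F-12, 10% FBS, penicillin/streptomycin) using Lipofectamine 2000. Lysis was 1 d later in Tris-HCl pH 7.5/NaCl/KCl/NaF/1% CHAPS buffer with DTT and protease inhibitors. The 16,000 g supernatant was incubated with anti-Slob for 2 h at 4°C, then protein A/G agarose overnight at 4°C, with four PBS washes. SDS-PAGE, nitrocellulose, anti-dSlo 1 h at RT, HRP anti-rabbit, ECL. Controls were blank vector and nontransfected cells.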"}, "[2]": {"test_system": "dSloD5N5 (calcium bowl mutant of dSlo)", "type": "cell-based, Drosophila", "outline": "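CHO cells were cotransfected 1:1 (molar) with dSloD5N5 and Slob57 or truncation mutants using Lipofectamine 2000. Whole-cell recording was done 1 d later at room temperature with 2–4 MΩ pipettes, in symmetrical 150 mM KCl, 0.5 mM HEDTA, 2 mM MgCl₂, 10 mM HEPES pH 7.2, with 110 or 300 μM free Ca²⁺ in the pipette. Holding was −80 mV, then −120 mV afterward. 350-ms pulses were used for inactivation; 100-ms pulses gave G–V from peak tail currents and V1/2. Mean ± SEM, ANOVA/Bonferroni.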"}}, "note": "Ends that are not written are not given here."}
{"molecule": "MFKFNK [MFKFNK]", "values": [{"measurement": "IC50", "setting": "[1]", "value": 31, "unit": "µM"}, {"measurement": "Kd", "setting": "[1]", "value": 162, "unit": "µM"}]}
{"molecule": "CC(=O)c1c(O)c(C)c(O)c(Cc2c(O)c3c(c(C(=O)/C=C/c4ccccc4)c2O)OC(C)(C)C=C3)c1O", "note": "[mallotoxin]", "values": [{"measurement": "Ca2+ dependence of the modulation of BK channels", "setting": "BK channels", "value": "independent of Ca^2+ binding"}]}
{"molecule": "B1", "values": [{"measurement": "binding to dSlo (coimmunoprecipitation)", "setting": "dSlo", "value": "still bind to dSlo"}]}
{"molecule": "B2", "values": [{"measurement": "binding to dSlo (coimmunoprecipitation)", "setting": "dSlo", "value": "still bind to dSlo"}]}
{"molecule": "B3", "values": [{"measurement": "shift of the conductance–voltage relationship of dSloD5N5", "setting": "[2]; 100-ms test pulse, 110 μM free Ca2+", "value": "does not rightward shift"}, {"measurement": "modulation of V1/2 of dSloD5N5", "setting": "[2]; 100-ms test pulse, 300 μM free Ca2+", "value": "not modulated"}, {"measurement": "inactivation of dSloD5N5", "setting": "[2]; coexpression in CHO cells, whole cell, 110 μM free Ca2+, 350-ms test pulse", "value": "causes dSloD5N5 inactivation"}]}
